Screening results deposited in PubChem by several laboratories.
This is a sample that favours compounds with a hit; in the whole collection about 3.1% have one here.
MEKK2mut PB1 HTS = signal of MEK5 binding to mutant human MEKK2 PB1 domain. actives 0.35% (n = 290,000). percent response, % at 10 µM. bead flow cytometry, Alexa488-MEK5 binding to MEKK2 mutant; in the data active = percent response above about 24%, passing the limit was not always enough
UBC13 polyUb = blocks human UBC13 polyubiquitin chain formation | P61088 | TR-FRET | AID 485273 | actives 0.47% (n = 330,000) | inhibition, % at 20 µM; in the data active = inhibition above about 45%, passing the limit was not always enough
PREPL inhibitor = inhibits the human prolyl oligopeptidase-like enzyme; actives 0.68% (n = 320,000); AID 2751; recombinant PREPL, fluorescence polarization activity-based probe; inhibition, % at 5.96 µM; in the data active = inhibition above about 43%;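 also: 0% = enzyme with DMSO and 100% = wells lacking enzyme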
Apaf1 inhib = blocks human Apaf-1 apoptosome activity. AID 489030. O14727. inhibition, % at 20 µM. reconstituted apoptosome caspase-3 activity, DEVD-Rh110 fluorescence. actives 0.71% (n = 330,000); active = inhibition of at least 40% at 20 µM;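 also: plate controls were DMSO wells for no effect and DEVD-CHO caspase inhibitor wells for full effect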
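detection = Rh110 fluorescence intensity | test system = biochemical Apaf-1 apoptosome reconstitution | also added = cytochrome c and DEVD-Rh110 substrate | schedule = 30 min plus 50 min, RT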
MEKK3 PB1 HTS = modulators (inhibitors or enhancers) of MEK5 binding to human MEKK3 PB1 domain; actives 1.4% (n = 290,000); bead-based flow cytometry, Alexa488-MEK5 binding to MEKK3; actives lie on both sides; 0 = blocked by unlabeled MEK5, 100 = vehicle; binding response (% of control), % at 10 µM;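 active = binding response more than 3 SD above or below the average of its plate-row segment, actives on both sides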;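 also: Alexa488 bead fluorescence after subtracting the streptavidin-only scavenger bead signal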
Target sequence (Q99759 whole entry, looked up, the tested form may be a part): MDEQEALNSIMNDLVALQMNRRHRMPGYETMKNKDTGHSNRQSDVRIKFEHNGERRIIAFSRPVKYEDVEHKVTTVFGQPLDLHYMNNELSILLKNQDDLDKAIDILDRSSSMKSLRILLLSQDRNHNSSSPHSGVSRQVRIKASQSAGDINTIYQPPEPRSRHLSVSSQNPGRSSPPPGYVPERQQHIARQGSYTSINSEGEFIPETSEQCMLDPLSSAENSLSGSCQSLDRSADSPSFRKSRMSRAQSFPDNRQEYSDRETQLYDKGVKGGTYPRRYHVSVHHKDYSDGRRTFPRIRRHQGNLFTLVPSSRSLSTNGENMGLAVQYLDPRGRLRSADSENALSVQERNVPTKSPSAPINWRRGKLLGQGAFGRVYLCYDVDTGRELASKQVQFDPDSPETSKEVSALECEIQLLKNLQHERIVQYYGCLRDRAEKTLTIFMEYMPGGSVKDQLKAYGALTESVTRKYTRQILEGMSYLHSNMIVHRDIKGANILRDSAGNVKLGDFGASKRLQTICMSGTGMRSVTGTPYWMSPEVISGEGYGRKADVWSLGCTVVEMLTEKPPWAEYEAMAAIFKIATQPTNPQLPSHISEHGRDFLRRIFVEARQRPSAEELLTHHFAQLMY
MEKK2 WT-MEK5 = raises or lowers MEK5 binding to wildtype human MEKK2 PB1 domain; Q9Y2U5; bead flow cytometry, Alexa488-MEK5 binding to MEKK2 WT; actives lie on both sides; binding response (% of control), % at 10 µM; actives 1.1% (n = 290,000); in the data active = binding response below about 67% or above about 130%
MEKK2wt confirm = raises or lowers MEK5 binding to wildtype human MEKK2, retest; bead flow cytometry, Alexa488-MEK5 binding to MEKK2 WT; actives lie on both sides; AID 1892; binding response (% of control), % at 10 µM; shares compounds with MEKK3 PB1 HTS; actives 2.4% (n = 5,900); in the data active = binding response below about 16% or above about 210%; inactive = in between
MEKK2mut confirm = signal of MEK5 binding to mutant human MEKK2, retest; shares compounds with MEKK3 PB1 HTS; percent response, % at 10 µM; bead flow cytometry, Alexa488-MEK5 binding to MEKK2 mutant; AID 1893; actives 2% (n = 5,900); in the data active = percent response mostly above about 71%, no sharp cut-off; inactive = mostly below about 38%;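 also: higher means compound restores mutant binding toward wildtype level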
MEKK3-MEK5 inh = confirmation of inhibitors of MEK5 binding to human MEKK3 | binding response (% of control), % at 10 µM | bead flow cytometry, Alexa488-MEK5 binding to MEKK3; hits give low values | actives 1.8% (n = 5,900) | shares compounds with MEKK3 PB1 HTS;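 active = binding response below 72% of control, or above a set upper limit, though filed actives all read lower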;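 also: 100% = DMSO only wells and 0% = binding blocked by excess unlabeled MEK5; lower values mean stronger disruption of MEK5 binding to MEKK3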
* hit, by the source's call; · = no result shown; [ ] = dose if it differs, or a comment.

SMILES	MEKK2mut PB1 HTS	UBC13 polyUb	PREPL inhibitor	Apaf1 inhib	MEKK3 PB1 HTS	MEKK2 WT-MEK5	MEKK2wt confirm	MEKK2mut confirm	MEKK3-MEK5 inh
COc1cc(NC2c3ccccc3C(=O)N2Cc2ccccc2Cl)cc(OC)c1 (centres undefined)	29.0	-8.0	-12.7	7.8	135.0*	116.0	97.0	-1.0	96.0
Cn1nnc2ccccc2c1=O	7.0	10.3	0.8	-8.7	141.0*	129.0	100.0	-2.0	98.0
CCN(CC)S(=O)(=O)c1ccc(OCC(=O)NCc2ccccc2)cc1	-19.0	6.3	3.8	-6.3	27.0*[inhibitor]	38.0*[inhibitor]	98.0	-4.0	102.0
N#Cc1sc2nc(C3CC3)cc(-c3ccccc3)c2c1N	0.0	21.0	11.1	29.6	131.0*	100.0	104.0	2.0	103.0
Cc1ccc(S(=O)(=O)Cn2nnnc2C(CC(C)C)N2CCN(C3CCCC3)CC2)cc1 (centres undefined)	8.0	7.7	11.8	2.0	107.0	110.0	·	·	·
COc1cc2c(cc1NC(=O)c1ccc3c(c1)OCO3)oc1ccccc12	-34.0	14.2	3.2	-6.9	99.0	-5.0*[inhibitor]	95.0	-4.0	99.0
Cc1ccc(C)c(CN2CCC(CNC(=O)Nc3ccc(Cl)cc3)CC2)c1	16.0	13.6	21.1	6.4	105.0	139.0	·	·	·
CCOC(=O)C1CCN(C(=O)c2cccc(C(=O)N3CCC(C(=O)OCC)CC3)c2)CC1	5.0	7.0	2.3	-3.1	103.0	108.0	·	·	·
CCCCNC(=S)Nc1ccc(SC(F)F)cc1	-1.0	-4.1	3.4	11.5	103.0	105.0	·	·	·
Cc1ccc(CNC(=O)C(=O)NCCC2=CCCCC2)cc1	3.0	-8.6	2.2	-1.4	72.0*[inhibitor]	99.0	101.0	-6.0	103.0
COc1ccc2c(c1)c(C(C)=O)c(C)n2-c1ccccc1	-8.0	0.2	11.3	12.6	76.0*[inhibitor]	86.0	104.0	4.0	110.0
CC(C)C(NC(=O)C1CCCCC1)C(=O)Nc1ccccn1 (centres undefined)	25.0*	6.3	-0.9	-6.0	101.0	106.0	90.0	-4.0	99.0
CCC(C(=O)NC(C)(C)C)N(Cc1cccs1)C(=O)CNS(=O)(=O)c1ccccc1 (centres undefined)	29.0	-13.5	17.2	5.7	132.0*	118.0	97.0	-8.0	100.0
O=C(c1cccs1)N1CCN(S(=O)(=O)c2cccc(Cl)c2Cl)CC1	·	-0.9	·	12.3	·	·	·	·	·
Cc1cccc(C)c1OCC(=O)NNC(=S)NC(=O)C1CC1	6.0	84.9*	9.2	-5.2	103.0	109.0	·	·	·
Cc1nc(Nc2ccccc2)sc1C(=O)c1ccccc1	-5.0	1.7	11.2	2.5	97.0	100.0	·	·	·
Cc1[nH]c2ccccc2c1/C=N/NC(N)=S	6.0	-6.2	11.6	-10.9	102.0	108.0	·	·	·
CN1CCN(C(=S)NC(=O)c2ccco2)CC1	-8.0	-5.9	4.6	-4.8	98.0	94.0	·	·	·
CCN(CC)CCCn1c2c(c(SCC(=O)Nc3ccc4c(c3)OCO4)nc1=O)CCC2	·	2.0	10.2	9.7	·	·	·	·	·
Cc1cc(C)n2nc(C(=O)OCC(=O)NCc3ccccc3)nc2n1	·	0.1	1.1	-0.5	·	·	·	·	·
COc1cc2c(cc1NC(=O)Nc1ccccc1)oc1ccccc12	18.0	-1.4	8.5	1.9	105.0	140.0*	157.0	16.0	96.0
COc1ccccc1NC(=O)c1ccc(NS(=O)(=O)c2cccc3cccnc23)cc1	2.0	-10.3	-3.2	16.7	96.0	102.0	·	·	·
Cc1cc(NC(=O)CCSc2ccccc2)ccc1Br	-1.0	-1.6	-21.9	-65.0	133.0*	113.0	104.0	-4.0	105.0
Cc1cccc(OCCCn2c(=O)sc3ccccc32)c1	5.0	10.6	-6.4	5.5	106.0	107.0	·	·	·
Cc1nnc(SCC(=O)NCc2ccccc2)n1-c1ccccc1	-1.0	-4.3	8.6	13.3	103.0	101.0	·	·	·
SMILES	MEKK2mut PB1 HTS	UBC13 polyUb	PREPL inhibitor	Apaf1 inhib	MEKK3 PB1 HTS	MEKK2 WT-MEK5	MEKK2wt confirm	MEKK2mut confirm	MEKK3-MEK5 inh
Cc1cccc(NC(=O)c2ccc([N+](=O)[O-])cc2Cl)n1	2.0	-4.1	9.9	12.2	137.0*	108.0	110.0	5.0	95.0
Cc1[nH]nc2c1C1(CCC3(CC1)OCCO3)C(C#N)=C(N)O2	-20.0	6.2	-7.2	-1.8	1.0*[inhibitor]	-3.0*[inhibitor]	104.0	12.0	103.0
Cc1c(C(=O)N2CCc3ccccc3C2)sc2nc(-c3ccccc3)cn12	3.0	8.4	-23.9	8.4	106.0	103.0	·	·	·
CN1CCN(c2cc(-c3ccccc3)nc3cc(-c4ccc(F)cc4)nn23)CC1	34.0*	33.1	8.7	25.6	113.0	152.0*	157.0	26.0	108.0
O=C(NCCc1ccc(F)cc1)C1CCN(C(=O)Nc2ccccc2)CC1	·	-3.7	1.8	-3.5	·	·	·	·	·
CCOC(=O)c1ccc(NC(=O)Cn2nnc(-c3ccccc3)n2)cc1	11.0	0.6	-3.9	-9.1	120.0	134.0*	107.0	2.0	104.0
CCc1ccccc1NC(=O)C1CCN(c2cnccn2)CC1	4.0	2.1	3.9	-7.8	102.0	102.0	·	·	·
O=C(NCc1cccs1)C1CCC(=O)N(Cc2cccc(C(F)(F)F)c2)C1 (centres undefined)	2.0	-6.5	3.1	13.6	104.0	106.0	·	·	·
COc1cc(O)c(C(CCN2CCCC2)c2ccc(N(C)C)cc2)c(OC)c1 (centres undefined)	8.0	11.9	39.9	14.4	119.0	153.0*	129.0	37.0	106.0
Cc1ccc(P(=O)(CSC(=N)N)c2ccc(C)cc2)cc1	2.0	18.8	-0.7	-17.7	133.0*	108.0	101.0	-7.0	100.0
CN1CCN(C(=O)/C(=C/c2cccs2)NC(=O)c2cccs2)CC1	0.0	-7.2	9.8	9.3	72.0*[inhibitor]	101.0	107.0	3.0	103.0
Cc1nn(S(=O)(=O)c2ccccc2)c(C)c1S(=O)(=O)N1CCC(C)CC1	5.0	2.1	0.8	-1.2	105.0	105.0	·	·	·
Cc1cccc(NC(=O)CC2CCC2)c1	-26.0	4.1	1.3	-12.9	2.0*[inhibitor]	-1.0*[inhibitor]	106.0	4.0	102.0
